Measurements published in article PMC6500964 (Cancer Science, 2019).
“Also recorded” adds a separate entry of the source. Like-named read-outs stand apart in the source and are kept apart here.

Assays:
TE‐8 cells [1] = assay: WST‐8 cell proliferation assay; type: cell-based, human; details: for reduced the proliferation of TE‐8 cells by (average ± SD): compared with vehicle‐treated control cells
Method in brief: (§1)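 Human ESCC cells, obtained from the Tohoku University or Riken cell banks and authenticated, were seeded at 1‐5 × 10³ cells per well and cultured overnight. They were then exposed for 48 h to the GLUT1-inhibitor test compound (prepared in DMSO), cisplatin, or both, with DMSO-only wells as control. Surviving cells were read by WST‐8 absorbance at 450 nm. Results are mean ± SD of n = 3 replicates, compared by Student's t‐test.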

TE‐11 cells [2] = assay: WST‐8 cell proliferation assay; type: cell-based, human; details: for reduced the proliferation of TE‐11 cells by (average ± SD): compared with vehicle‐treated control cells
Method in brief: as §1

GLUT1 [3] = details: cited from earlier work
[4] = tested on: human lung cancer xenografts; details: nude mouse, daily intraperitoneal injection of 10 mg/kg for 10 weeks; cited from earlier work
GLUT1 [5] = details: cited from earlier work; remark: listed apart in the source
TE‐8 cells [6] = details: read-out: cisplatin IC50 value, low GLUT1 expression, ref GSE36133 and the Genomics of Drug Sensitivity in Cancer; cited from earlier work
TE‐11 cells [7] = details: read-out: cisplatin IC50 value, high GLUT1 expression, ref GSE36133 and the Genomics of Drug Sensitivity in Cancer; cited from earlier work

## O=C(O)C(=O)CBr [3‐bromopyruvate]
TE‐8 cells [1]; 50 μmol/L, data not shown
  proliferation of TE‐8 cells: inhibits the proliferation
TE‐11 cells [2]; 50 μmol/L, data not shown
  proliferation of TE‐11 cells: inhibits the proliferation

## Cc1c(NC(=O)c2cc(C(N)=O)nc3cc(F)ccc23)c(C(F)(F)F)nn1Cc1ccc(C#N)cc1 [BAY‐876]
TE‐8 cells [1]; 0.025 nmol/L BAY‐876, 48 h
  reduced the proliferation of TE‐8 cells by (average ± SD): 59.9% ± 4.9%
TE‐8 cells [1]; 0.1 nmol/L BAY‐876, 48 h
  inhibition of proliferation of TE‐8 cells: almost complete inhibition; also recorded: strong anti–proliferative effect
TE‐11 cells [2]; 0.025 nmol/L BAY‐876, 48 h
  reduced the proliferation of TE‐11 cells by (average ± SD): 51.0% ± 8.2%
TE‐11 cells [2]; 0.1 nmol/L BAY‐876, 48 h
  inhibition of proliferation of TE‐11 cells: almost complete inhibition; also recorded: strong anti–proliferative effect
GLUT1 [3]
  selectivity and affinity for GLUT1: high selectivity and affinity

## O=C(Oc1cccc(F)c1OC(=O)c1cccc(O)c1)c1cccc(O)c1 [WZB117]
[4]
  blood glucose effect: hyperglycemia
  lymphocyte and platelet counts: aberrant lymphocyte and platelet counts
  reduction in the volume of human lung cancer xenografts: > 70%
GLUT1 [5]; 30 μmol/L
  efficacy in vitro: shown efficacy in vitro

## N.N.[Cl][Pt][Cl] [cisplatin]
TE‐8 cells [1]; 0.5 μmol/L cisplatin, 48 h
  reduced the proliferation of TE‐8 cells by (average ± SD): 79.9% ± 2.3%
TE‐11 cells [2]; 0.5 μmol/L cisplatin, 48 h
  reduced the proliferation of TE‐11 cells by (average ± SD): 46.0% ± 6.5%
TE‐11 cells [2]; 0.2 and 0.4 μg/mL cisplatin, 48 h, TE11 cells transfected with GLUT1‐specific siRNA
  effect of very low doses of cisplatin on proliferation: strong inhibitory effect
TE‐8 cells [6]
  IC50: 10.1 µM
TE‐11 cells [7]
  IC50: 20.4 µM

## Oc1ccc(/C=C/c2cc(O)cc(O)c2)cc1 [resveratrol]
GLUT1 [5]; 50 μmol/L
  efficacy in vitro: shown efficacy in vitro
